These results are taken from ChEMBL document CHEMBL4627283, “Discovery and optimization of 4-oxo-2-thioxo-thiazolidinones as NOD-like receptor (NLR) family, pyrin domain-containing protein 3 (NLRP3) inhibitors” (Bioorg Med Chem Lett, 2020).

Data set [1] has as its target T1, NACHT, LRR and PYD domains-containing protein 3 (Homo sapiens, UniProt Q96P20). Briefly: Inhibition of NLRP3 inflammasome (unknown origin) activation in LPS-primed bone marrow derived macrophage cells at 10 uM in presence of mono sodium urate relative to control.
The nature of data set [2]: Half life in mouse liver microsomes in presence of NADPH. In kind it is ADME, Microsome. The procedure, abridged:
(§1)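 Stability in human and mouse liver microsomes incubated with an NADPH regenerating system; half-life (min) and hepatic clearance (mL/min/kg) determined.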

Data set [3] deals with T1, NACHT, LRR and PYD domains-containing protein 3. Briefly: Inhibition of NLRP3 inflammasome (unknown origin) activation in LPS-primed bone marrow derived macrophage cells assessed as effect on IL-1beta production in presence of nigericin by ELISA. A digest of the protocol:
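BMDMs pretreated with varied doses of compound, then LPS-primed and stimulated with nigericin; IL-1β in supernatant by ELISA, normalized to DMSO-treated control; IC50 given as mean ± SD.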

Data set [4] in a line: Clearance in mouse liver microsomes in presence of NADPH. Type of data set: ADME, Microsome. The procedure, abridged: as §1
Background: Liver microsomes are vesicles of endoplasmic reticulum, rich in cytochrome P450 enzymes.

Data set [5] can be described thus: Clearance in human liver microsomes in presence of NADPH. Type of data set: ADME, Microsome. The procedure, abridged:
as §1

The target of data set [6] is Cystic fibrosis transmembrane conductance regulator (Homo sapiens) (UniProt P13569). Briefly: Inhibition of CFTR in human HT-29 cells assessed as effect on intracellular chloride efflux at 20 uM relative to control. In kind it is cell-based.
The next data set is filed under the species Homo sapiens. Briefly: Selectivity index, ratio of inhibition of NLRP3 inflammasome (unknown origin) activation in bone marrow derived macrophage cells at 10 uM to inhibition of CFTR in human HT-29 cells at 20 uM. Type of data set: cell-based. A digest of the protocol:
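Selectivity index: % NLRP3 inhibition in BMDMs at 10 μM divided by % CFTR inhibition in HT29 cells at 20 μM.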

A short description of data set [7]: Half life in human liver microsomes in presence of NADPH. In kind it is ADME, Microsome. A digest of the protocol: as §1
In data set [8] the target is T1, NACHT, LRR and PYD domains-containing protein 3. Briefly: Inhibition of NLRP3 inflammasome (unknown origin) assessed as suppression of mono sodium urate-induced IL-1beta level by immunoblot analysis. The procedure, abridged:
(§2)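 LPS-primed BMDMs treated with graded doses of test compound, then stimulated with MSU; IL-1β and cleaved caspase-1 (p20) in culture supernatants detected by immunoblot.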
In general terms: In western blotting, separated proteins are transferred to a membrane and probed.

For data set [9] the target is unchanged. Briefly: Inhibition of NLRP3 inflammasome (unknown origin) assessed as suppression of mono sodium urate-induced caspase 1 activation by immunoblot analysis. A digest of the protocol:
as §2

Chain of Cystic fibrosis transmembrane conductance regulator (Homo sapiens) (P13569 whole entry, looked up): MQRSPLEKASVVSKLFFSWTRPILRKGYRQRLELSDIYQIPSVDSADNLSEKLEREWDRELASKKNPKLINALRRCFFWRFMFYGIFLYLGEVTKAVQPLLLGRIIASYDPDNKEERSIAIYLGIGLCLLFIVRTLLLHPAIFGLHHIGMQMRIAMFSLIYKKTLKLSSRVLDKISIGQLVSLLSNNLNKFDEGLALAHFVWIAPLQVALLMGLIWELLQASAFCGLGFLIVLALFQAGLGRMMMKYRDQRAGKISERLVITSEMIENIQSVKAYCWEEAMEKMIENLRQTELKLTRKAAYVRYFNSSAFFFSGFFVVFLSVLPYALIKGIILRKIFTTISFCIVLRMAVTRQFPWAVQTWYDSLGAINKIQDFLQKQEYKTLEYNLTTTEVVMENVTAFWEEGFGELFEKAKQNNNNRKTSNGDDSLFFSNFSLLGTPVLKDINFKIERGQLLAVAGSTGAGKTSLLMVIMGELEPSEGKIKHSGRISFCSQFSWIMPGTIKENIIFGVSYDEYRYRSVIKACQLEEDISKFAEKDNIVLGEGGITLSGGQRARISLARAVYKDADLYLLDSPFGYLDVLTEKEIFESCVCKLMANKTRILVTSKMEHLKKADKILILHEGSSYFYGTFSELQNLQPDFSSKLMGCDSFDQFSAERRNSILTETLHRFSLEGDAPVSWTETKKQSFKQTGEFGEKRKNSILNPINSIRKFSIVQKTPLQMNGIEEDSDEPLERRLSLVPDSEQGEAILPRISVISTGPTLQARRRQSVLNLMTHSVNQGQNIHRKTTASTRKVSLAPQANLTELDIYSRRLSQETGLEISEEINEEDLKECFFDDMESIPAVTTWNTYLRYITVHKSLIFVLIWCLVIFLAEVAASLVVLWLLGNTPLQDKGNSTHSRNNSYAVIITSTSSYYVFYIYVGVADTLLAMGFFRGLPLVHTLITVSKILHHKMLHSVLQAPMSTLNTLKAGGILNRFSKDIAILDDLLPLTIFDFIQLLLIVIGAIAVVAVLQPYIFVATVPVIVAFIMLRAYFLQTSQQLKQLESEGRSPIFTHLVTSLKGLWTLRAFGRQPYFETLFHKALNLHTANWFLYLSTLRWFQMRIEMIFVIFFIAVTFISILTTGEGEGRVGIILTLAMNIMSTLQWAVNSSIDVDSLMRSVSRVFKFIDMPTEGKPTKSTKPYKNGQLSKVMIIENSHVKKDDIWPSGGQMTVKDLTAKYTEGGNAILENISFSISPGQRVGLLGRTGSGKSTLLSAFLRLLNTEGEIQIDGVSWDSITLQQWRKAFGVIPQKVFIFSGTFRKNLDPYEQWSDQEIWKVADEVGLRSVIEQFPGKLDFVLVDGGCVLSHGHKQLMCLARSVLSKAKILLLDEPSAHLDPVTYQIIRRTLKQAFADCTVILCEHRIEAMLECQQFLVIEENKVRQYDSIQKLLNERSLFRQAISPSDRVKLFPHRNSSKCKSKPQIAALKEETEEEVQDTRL
T1 sequence (Q96P20 whole entry, the tested form may be a part): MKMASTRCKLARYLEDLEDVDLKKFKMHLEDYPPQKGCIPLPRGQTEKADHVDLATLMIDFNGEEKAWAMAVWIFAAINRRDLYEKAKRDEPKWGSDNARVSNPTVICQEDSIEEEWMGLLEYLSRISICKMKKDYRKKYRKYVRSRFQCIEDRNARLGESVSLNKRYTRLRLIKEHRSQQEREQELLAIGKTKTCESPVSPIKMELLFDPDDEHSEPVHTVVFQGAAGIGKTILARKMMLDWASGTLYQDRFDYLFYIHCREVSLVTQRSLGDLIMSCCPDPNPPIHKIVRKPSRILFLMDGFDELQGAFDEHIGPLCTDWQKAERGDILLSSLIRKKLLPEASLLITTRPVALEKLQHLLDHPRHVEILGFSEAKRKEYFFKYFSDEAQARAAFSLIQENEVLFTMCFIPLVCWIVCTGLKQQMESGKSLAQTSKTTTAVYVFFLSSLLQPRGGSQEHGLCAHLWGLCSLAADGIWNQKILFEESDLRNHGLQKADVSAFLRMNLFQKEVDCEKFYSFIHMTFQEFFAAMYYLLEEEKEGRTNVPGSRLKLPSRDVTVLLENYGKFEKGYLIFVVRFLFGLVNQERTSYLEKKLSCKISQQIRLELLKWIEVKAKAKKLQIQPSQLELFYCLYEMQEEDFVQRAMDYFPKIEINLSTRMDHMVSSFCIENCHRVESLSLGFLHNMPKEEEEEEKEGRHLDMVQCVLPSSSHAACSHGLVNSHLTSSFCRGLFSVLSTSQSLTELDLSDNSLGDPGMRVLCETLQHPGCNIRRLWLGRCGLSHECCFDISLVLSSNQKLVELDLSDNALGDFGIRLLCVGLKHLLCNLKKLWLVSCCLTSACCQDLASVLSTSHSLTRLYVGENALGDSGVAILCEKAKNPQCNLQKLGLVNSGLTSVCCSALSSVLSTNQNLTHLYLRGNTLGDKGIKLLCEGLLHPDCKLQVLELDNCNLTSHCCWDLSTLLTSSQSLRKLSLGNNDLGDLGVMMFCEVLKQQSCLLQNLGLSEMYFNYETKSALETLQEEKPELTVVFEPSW

A word on the inhibition: it is the relative decrease from the control value, in per cent. For orientation: half-life means the time needed for the level to fall by half in the phase considered. One may read the IC50 as the point on the concentration scale where inhibition reaches its midpoint. Regarding `O=C(c1ccc(/C=C2\SC(=S)N(c3cccc(OC(F)(F)F)c3)C2=O)cc1)N1CCOCC1`, the inhibition stood at 75% in data set [1] and 68% in data set [6]. Besides, the values for the half-life in data set [2] and in [7] were 23.9 min and 187 min, respectively. In addition, the IC50 in [3] came out at 3.18 µM. The CLhep predicted in data set [4] was 58.1 mL/min/kg; in [5], 3.9 mL/min/kg. Also, the Selectivity Index in the data set filed under Homo sapiens is 1.1.

With `O=C1/C(=C/c2ccc(-c3nnn[nH]3)cc2)SC(=S)N1CCc1cccc(C(F)(F)F)c1`, the inhibition in data set [1] was determined as 67%. The IC50 in data set [3] was determined as 6.5 µM.

Turning to `O=C1/C(=C/c2ccc(-c3nnn[nH]3)cc2)SC(=S)N1Cc1cccc(C(F)(F)F)c1`, the inhibition in data set [1] stood at 67%. The 50% inhibitory concentration (IC50) in data set [3] is 5.58 µM.

On to `CN1CCN(C(=O)c2ccc(/C=C3\SC(=S)N(c4cccc(OC(F)(F)F)c4)C3=O)cc2)CC1`, for which the inhibition was 76% in data set [1] and 69% in [6]. Besides, the half-life in data set [2] was found to be 3.7 min; in data set [7], 27.1 min. In addition, the IC50 in [3] came out at 2.57 µM. Further, the CLhep predicted was 83 mL/min/kg in data set [4] and 12.8 mL/min/kg in data set [5]. Also, the Selectivity Index in the data set listed under Homo sapiens is 1.1.

For the compound `CN1CCN(C(=O)c2ccc(/C=C3\SC(=S)N(c4cccc([N+](=O)[O-])c4)C3=O)cc2)CC1`, the inhibition in [1] came to 81%; in data set [6], 66%. Besides, the values for the half-life in data set [2] and in data set [7] were 1.8 min and 13.8 min, respectively. The IC50 in [3] was 2.98 µM. For the same compound, the CLhep predicted was 86.5 mL/min/kg in data set [4] and 15.8 mL/min/kg in data set [5]. In the data set listed under Homo sapiens, the Selectivity Index is 1.23.

`O=C1/C(=C/c2ccc(-c3nnn[nH]3)cc2)SC(=S)N1CCCc1cccc(C(F)(F)F)c1`: the inhibition in data set [1] was 72%; in data set [6], above 10%. Further, the IC50 in data set [3] was 4.85 µM.

In the case of `CC(C)NCC(O)COc1cccc2ccccc12` (stereo unspecified) [PROPRANOLOL], the half-life in data set [2] stood at 1.7 min; in [7], 15.6 min. In addition, the CLhep predicted was 86.6 mL/min/kg in data set [4] and 15.3 mL/min/kg in [5].

Turning to `O=C(O)c1ccc(/C=C2\SC(=S)N(CCCc3cccc(C(F)(F)F)c3)C2=O)cc1`, the inhibition in [1] was 68%. Further, the IC50 in data set [3] was found to be 4.32 µM.

Consider `O=C(c1ccc(/C=C2\SC(=S)N(c3cccc(C(F)(F)F)c3)C2=O)cc1)N1CCC(O)CC1`, for which the inhibition in data set [1] came out at 80%; in data set [6], 72%. In addition, the half-life in data set [2] was determined as 4 min; in data set [7], 44.1 min. For the same compound, the IC50 in [3] came to 2.44 µM. Further, the results for the CLhep predicted in data set [4] and in data set [5] were 82.4 mL/min/kg and 10.3 mL/min/kg, respectively. Also, the Selectivity Index in the data set listed under Homo sapiens amounted to 1.11.

For the compound `O=C(O)c1ccc(/C=C2\SC(=O)N(Cc3cccc(C(F)(F)F)c3)C2=O)cc1`, the inhibition was 67% in [1] and 23% in [6]. In addition, the half-inhibitory concentration (IC50) in data set [3] is 5.96 µM.

For the compound `O=C(O)c1ccc(/C=C2\SC(=S)N(Cc3cccc(OC(F)(F)F)c3)C2=O)cc1`, the inhibition in data set [1] amounted to 29%; in [6] it was 12%. Moreover, the IC50 in data set [3] was above 10 µM.

With `O=C1S/C(=C\c2ccc(-c3nnn[nH]3)cc2)C(=O)N1Cc1cccc(C(F)(F)F)c1`, the inhibition in data set [1] is 63%; in [6], above 10%. Besides, the IC50 in [3] is 5.61 µM.

Consider `C[C@]12CC[C@H]3[C@@H](CCC4=CC(=O)CC[C@@]43C)[C@@H]1CC[C@@H]2O` [TESTOSTERONE], for which, in [5], the CLhep predicted is 2.8 mL/min/kg. For the same compound, in data set [7], the half-life was 277 min.

`O=C(O)c1ccc(/C=C2\SC(=S)N(Cc3ccc(-c4ccccc4)cc3)C2=O)cc1`: the inhibition in data set [1] was found to be 73%; in data set [6] it was 11%. In [3], the IC50 was 7.63 µM.

Consider `O=C(Nc1ccccc1)c1ccc(/C=C2\SC(=S)N(c3cccc(C(F)(F)F)c3)C2=O)cc1`, for which the inhibition in [1] stood at 32%; in [6], 27%. In addition, in data set [3], the IC50 is above 10 µM. For the same compound, the Selectivity Index in the data set listed under Homo sapiens amounted to 1.19.

Regarding `CN1CCN(C(=O)c2ccc(/C=C3\SC(=S)N(c4cccc(C(F)(F)F)c4)C3=O)cc2)CC1`, the inhibition was determined as 81% in data set [1] and 77% in data set [6]. In addition, the figures for the half-life in data set [2] and in data set [7] were 1.7 min and 15.6 min, respectively. The IC50 in data set [3] amounted to 2.69 µM. In addition, the CLhep predicted was 86.6 mL/min/kg in [4] and 15.3 mL/min/kg in data set [5]. Moreover, the Selectivity Index in the data set listed under Homo sapiens worked out at 1.05.

Take `O=C(O)c1ccc(/C=C2\SC(=S)N(CCc3cccc(C(F)(F)F)c3)C2=O)cc1`: the inhibition in [1] is 74%; in data set [6], above 10%. For the same compound, the IC50 in data set [3] is 5.91 µM.

As to `O=C(O)c1ccc(/C=C2\SC(=S)N(c3cccc(C(F)(F)F)c3)C2=O)cc1`, the inhibition in data set [1] is 71%; in [8], “Dose-dependent effect”; in [6], 86%; in [9] it was “Dose-dependent effect”. Moreover, the half-life in [2] was found to be 12.6 min; in data set [7], 277 min. Also, in data set [3], the 50% inhibitory concentration (IC50) stood at 6.39 µM. Moreover, the CLhep predicted was 69.8 mL/min/kg in data set [4] and 2.8 mL/min/kg in data set [5]. Besides, in the data set filed under Homo sapiens, the Selectivity Index stood at 0.83.

With `O=C(c1ccc(/C=C2\SC(=S)N(c3cccc(C(F)(F)F)c3)C2=O)cc1)N1CCOCC1`, the figures for the inhibition in data set [1] and in data set [6] were 81% and 74%, respectively. Besides, the half-life in data set [2] and in [7] was above 145 min each time. For the same compound, the IC50 in data set [3] stood at 2.74 µM. In addition, the CLhep predicted in data set [4] was below 20.7 mL/min/kg; in data set [5], below 4.7 mL/min/kg. Further, the Selectivity Index in the data set filed under Homo sapiens amounted to 1.09.

With `CN1CCN(C(=O)c2ccc(/C=C3\SC(=S)N(Cc4cccc(C(F)(F)F)c4)C3=O)cc2)CC1`, the inhibition in [1] was 35%; in [6], 10%. For the same compound, in [3], the 50% inhibitory concentration (IC50) is above 10 µM.

Turning to `O=C(O)c1ccc(/C=C2\SC(=S)N(Cc3cccnc3)C2=O)cc1`, the figures for the inhibition in data set [1] and in data set [6] were 63% and above 10%, respectively. In data set [3], the IC50 stood at 6.27 µM.

`O=C(O)c1ccc(/C=C2\SC(=S)N(Cc3cccc(F)c3)C2=O)cc1`: the inhibition is 63% in [1] and above 10% in data set [6]. For the same compound, in [3], the IC50 came out at 3.52 µM.
